# Test results taken from ChEMBL document CHEMBL4145623, “Abietane Diterpenoids from the Roots of Clerodendrum trichotomum and Their Nitric Oxide Inhibitory Activities” (J Nat Prod, 2018).
# Where a name gives a salt, the structure may show the parent alone.
# System: RAW264.7
# Assay: Antiinflammatory activity against mouse RAW264.7 cells assessed as inhibition of LPS-induced NO production pretreated for 30 mins followed by LPS stimulation measured after 24 hrs by Griess reagent based assay
# Type: functional, cell-based
# Conditions: not given
# How it was run: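 Supernatant mixed 1:1 with Griess reagent for 10 min, absorbance read at 540 nm. DMSO final ≤0.1%. Aminoguanidine hydrochloride served as positive control. Run in triplicate; IC50 given as mean ± SD (n = 3).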
row,Structure (SMILES),IC50 [µM]
1,Cc1cc2c(O)c3c(c(O)c2o1)[C@@]1(C)CCC(=O)C(C)(C)C1=C(O)C3=O,> 50
2,CC1=C(C)C2=CC(=O)[C@@]34O[C@@]3(C(=O)c3oc(C)cc3C4=O)[C@@]2(C)CC1,10.6
3,C[C@@H](CO)c1cc2c(c(O)c1O)[C@@]1(C)CCCC(C)(C)[C@@H]1CC2=O,> 50
4,CC1=C(C)C2=CC(=O)c3c(O)c4c(c(O)c3[C@@]2(C)CC1=O)O[C@@H](C)[C@@H]4O,38.6
5,COC1=C2C(C)(C)C(=O)CC[C@]2(C)c2c(c(O)c3cc(C)oc3c2O)C1=O,31.1
6,CC1=C(C)[C@@H](O)C[C@@]2(C)C1=CC(=O)c1c2c(O)c2oc(C)cc2c1O,> 50
7,CC(O)Cc1cc2c(c(O)c1O)[C@@]1(C)CCCC(C)(C)[C@@H]1CC2=O (some centres undefined),> 50
8,CC(CO)c1cc2c(c(O)c1O[C@@H]1O[C@H](CO)[C@@H](O)[C@H](O)[C@H]1O)[C@@]1(C)CC[C@H](O)C(C)(C)[C@@H]1CC2 (some centres undefined),> 50
9,COC1=C2C(C)(C)CCC[C@]2(C)c2c(O)c3c(c(O)c2C1=O)C[C@H](C)O3,> 50
10,C[C@H]1Cc2c(O)c3c(c(O)c2O1)[C@@]1(C)CC[C@]2(C)O[C@]2(C)C1=CC3=O,> 50
11,C[C@H]1Cc2c(O)c3c(c(O)c2O1)[C@@]1(C)CCC2=C(COC2=O)C1=CC3=O,28.9
12,COC1=C2C(C)(C)CCC[C@]2(C)c2c(O)c3c(c(O)c2C1=O)C[C@H](CO)O3,35.6
13,COC1=C2C(C)(C)C(=O)CC[C@]2(C)c2c(O)c3c(c(O)c2C1=O)C[C@H](C)O3,> 50
14,COC(=O)C1=C(C)C2=CC(=O)c3c(O)c4c(c(O)c3[C@@]2(C)CC1)O[C@@H](C)C4,> 50
15,C[C@H]1Cc2c(O)c3c(c(O)c2O1)[C@@]1(C)CCC(=O)C(C)(C)[C@@H]1CC3=O,> 50
16,CC1=C(C)C2=CC(=O)c3c(O)c4c(c(O)c3[C@@]2(C)CC1=O)O[C@@H](C)C4,31.4
17,CC(C)c1cc2c(c(O)c1O[C@@H]1O[C@H](CO)[C@@H](O)[C@H](O)[C@H]1O)[C@@]1(C)CCC[C@](C)(C(=O)O[C@@H]3O[C@H](CO)[C@@H](O)[C@H](O)[C@H]3O)[C@@H]1CC2,> 50

row,Structure (SMILES),IC50 [µM]
1,CC1=C(C)C2=CC(=O)c3c(O)c4c(c(O)c3[C@@]2(C)CC1)O[C@@H](C)[C@@H]4O,> 50
2,CC1=C(C)C2=CC(=O)C3=C(C(=O)[C@]4(Oc5c([C@H](C)CO)cc6c(c5O4)[C@]4(C)CCCC(C)(C)[C@H]4CC6=O)[C@@]4(O)C[C@H](C)O[C@]34O)[C@]2(C)CC1,5.6
3,CC1(C)CCC[C@]2(C)c3c(O)c4c(c(O)c3C(=O)C[C@@H]12)C[C@H](CO)O4,> 50
4,COC1=C2C(C)(C)CCC[C@]2(C)c2c(c(O)c3cc(CO)oc3c2O)C1=O,16.1
5,Cc1cc2c(O)c3c(c(O)c2o1)[C@@]1(C)CCC(=O)C(C)(C)[C@@H]1CC3=O,6
6,C[C@@]12C[C@@H]1CC[C@]1(C)c3c(O)c4c(c(O)c3C(=O)C[C@@H]21)C[C@H](CO)O4,> 50
7,CC1=C(C)[C@@H](O)C[C@@]2(C)C1=CC(=O)c1c(O)c3c(c(O)c12)O[C@@H](C)C3,6.5
8,C=C1C2=CC(=O)c3c(O)c4c(c(O)c3[C@@]2(C)CC[C@@]1(C)O)OC(C)C4 (some centres undefined),> 50
9,CC(C)c1cc2c(c(O)c1O[C@@H]1O[C@H](CO)[C@@H](O)[C@H](O)[C@H]1O)[C@@]1(C)CC[C@H](O[C@@H]3O[C@H](CO)[C@@H](O)[C@H](O)[C@H]3O)C(C)(C)[C@@H]1CC2,> 50
10,C=C1C(C)=CC[C@]2(C)c3c(cc(CC(C)O)c(O[C@@H]4O[C@H](CO)[C@@H](O)[C@H](O)[C@H]4O)c3O)C(=O)C[C@@H]12 (some centres undefined),> 50
11,CC1=C(CO)C2=CC(=O)c3c(c(O)c4oc(C)cc4c3O)[C@@]2(C)CC1=O,> 50
12,CC1=C(C)C2=CC(=O)c3c(c(O)c4oc(C)cc4c3O)[C@@]2(C)CC1=O,> 50
13,CC(C)c1cc2c(c(O)c1O)[C@@]1(C)CCCC(C)(C)[C@@H]1[C@@H](O)C2=O [6-ALPHA-HYDROXYDEMETHYL-CRYPTOJAPONOL],9.4
14,CC(C)c1cc2c(c(O)c1O)[C@@]1(C)CCCC(C)(C)[C@@H]1CC2=O [DEMETHYLCRYPTOJAPONOL],15.5
15,N=C(N)NN [PIMAGEDINE HYDROCHLORIDE],26.2
16,C[C@H]1Cc2c(O)c3c(c(O)c2O1)[C@@]1(C)CCC(=O)C(C)(C)C1=C(O)C3=O [TEUVINCENONE A],> 50
17,CC1(C)CCC[C@@]2(C)C1=C(O)C(=O)c1c(O)c3c(c(O)c12)O[C@@H](CO)C3 [VILLOSIN C],15.5

# System: not listed separately
# Assay: Cytotoxicity against mouse RAW264.7 cells assessed as cell survival at 25 uM
# Type: cell-based
# Conditions: read-out: Survival
row,Structure (SMILES),viability at 25 µM [%]
1,CC1=C(C)C2=CC(=O)c3c(O)c4c(c(O)c3[C@@]2(C)CC1)O[C@@H](C)C4,< 15
2,CC1=C(C=O)CC[C@@]2(C)C1=CC(=O)c1c(O)c3c(c(O)c12)O[C@@H](C)C3,< 15
3,CC1(C)CCC[C@@]2(C)C1=CC(=O)c1c(O)c3c(c(O)c12)O[C@@H](CO)C3,< 15
4,CC1=C(C)[C@H](O)C[C@@]2(C)C1=CC(=O)c1c2c(O)c2oc(C)cc2c1O,< 15
5,CC1=C(C)C2=CC(=O)c3c(c(O)c4oc(C)cc4c3O)[C@@]2(C)CC1,< 15
6,CC1=C(CO)C(=O)C[C@@]2(C)C1=CC(=O)c1c(O)c3c(c(O)c12)O[C@@H](C)C3,< 15
7,CC1=C(C)[C@H](O)C[C@@]2(C)C1=CC(=O)c1c(O)c3c(c(O)c12)O[C@@H](C)C3,< 15
8,CC1=C(CO)CC[C@@]2(C)C1=CC(=O)c1c(O)c3c(c(O)c12)O[C@@H](C)C3,< 15
9,CC1=C(C)C2=CC(=O)C3=C(C(=O)c4oc(C)cc4C3=O)[C@@]2(C)CC1,< 15
10,C[C@H]1Cc2c(O)c3c(c(O)c2O1)[C@@]1(C)CC[C@H](O)C(C)(C)[C@@H]1CC3=O,< 15
